Results on 2 molecules are retold here after PMC5609126 (ACS Chemical Neuroscience, 2017).

A short description of data set [1]: Metabolite analysis in plasma and brain tissue after tracer injection. It counts as in vivo. The conditions noted are these: Wistar rats, mean ± SD; for parent tracer, brain: brain tissue. A digest of the protocol:
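Male Wistar rats (230–291 g) got radiotracer (28 ± 4 or 43 ± 24 MBq, depending on tracer) by tail vein under isoflurane and stayed conscious until sacrifice at 5, 15 or 60 min (n = 3). Heparinised plasma was run on a tC18 cartridge: the water wash was the polar metabolite fraction and the methanol eluate the nonpolar parent fraction, analysed by HPLC. Half-brains were homogenised in cold H2O/MeCN (1:1), centrifuged, and supernatants run on HPLC.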

Data set [2] is described as follows: Biodistribution in selected organs. It counts as in vivo. The conditions noted are these: Wistar rats, 5, 15, 60 min after injection. A digest of the protocol: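 Male Wistar rats (218–244 g) got 50 ± 2 MBq radiotracer i.v. by tail vein under isoflurane (2% in O2). They stayed conscious until sacrifice, except the 5 min group. Rats were killed under isoflurane at 5, 15 or 60 min (n = 3). Heart-puncture blood, heart, lungs, liver, kidneys, bone, cerebral cortex, cerebellum and remaining brain were weighed and gamma-counted. Results were expressed as %ID/g.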

Another data set relates to BCRP. As to the kind of experiment: PET imaging in Bcrp1. It counts as in vivo. To be noted: Bcrp1(-/-) mice, PET image-derived brain and blood curves. A digest of the protocol: (§1)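 Male FVB-background wild-type, Mdr1a/b(−/−) and Bcrp1(−/−) mice (28.3–39.7 g) were isoflurane-anaesthetised with jugular cannulas. They got 3.6–3.8 MBq radiotracer and 60 min dynamic PET in groups of 4–6, mostly on HRRT. One tracer's Mdr1a/b(−/−) vs WT study used nanoPET/CT and PET/MR. Ellipsoid ROIs gave brain TACs (SUV) and left-ventricle blood curves. Brain-to-blood AUC ratios were calculated from the AUCs.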

Data set [3] deals with P-gp. As to the kind of experiment: PET imaging in Mdr1a/b. It counts as in vivo, mice. The conditions noted are these: for brain-to-blood AUC ratios: PET image-derived brain and blood curves. The method, boiled down: as §1
Data set [4] has as its system P-gp. Nature of the data set: P-gp blocking study with tariquidar, PET whole brain uptake. It counts as in vivo. To be noted: Wistar rats; for increase in brain uptake after tariquidar vs baseline scans: tariquidar 15 mg/kg i.v. 30 min before tracer, PET whole brain.
A further data set is described as follows: PET imaging in wild-type. It counts as in vivo. To be noted: WT mice, PET image-derived brain and blood curves. A digest of the protocol: as §1

Where only a bound is given, the exact number is not on record here.

As for `COc1ccc(CCN(CC[18F])CCC[C@](C#N)(c2ccc(OC)c(OC)c2)C(C)C)cc1OC` [[^18F]1, (R)-5-((3,4-Dimethoxyphenethyl)(2-[^18F]fluoroethyl)amino)-2-(3,4-dimethoxyphenyl)-2-isopropylpentanenitrile], the “parent tracer, brain” value in data set [1] (15 min after injection) was 14 ± 2 Percentage of total radioactivity. Also, the “parent tracer, plasma” value was 19 ± 2 Percentage of total radioactivity in data set [1] (15 min after injection) and 3 ± 1 Percentage of total radioactivity in data set [1] (60 min after injection). For the same molecule, the “bone uptake (defluorination)” value in data set [2] is “bone uptake was low and did not increase over time”. Further, the brain uptake entry in data set [2] is “low brain uptake”. Further, the “brain-to-blood AUC ratios” value is reported as 0.88 ± 0.06 with BCRP, 0.98 ± 0.07 with P-gp [3] (Mdr1a/b(-/-) mice) and 0.52 ± 0.05 in the data set “PET imaging in wild-type”. Also, in the data set with P-gp [3] (during the first 10 min, PET whole brain), the “higher brain uptake in Mdr1a/b(-/-) mice compared with wild-type mice” value amounted to 1.4 fold. In addition, the “time of highest brain uptake” value with P-gp [4] (PET whole brain time-activity curve, tariquidar blocking study) amounted to 5 min. For the same molecule, the “increase in brain uptake after tariquidar vs baseline scans” value with P-gp [4] was determined as 3.6 fold.
With `COc1ccc([C@@](C#N)(CCCNCCc2ccc(OCC[18F])c(OC)c2)C(C)C)cc1OC` [[^18F]2, (R)-2-(3,4-Dimethoxyphenyl)-5-((4-(2-[^18F]fluoroethoxy)-3-methoxyphenethyl)amino)-2-isopropylpentanenitrile], the “parent tracer, brain” value in data set [1] (5 min after injection) was 26 ± 6 Percentage of total radioactivity; in data set [1] (15 min after injection), 17 ± 7 Percentage of total radioactivity; in data set [1] (60 min after injection), 6 ± 1 Percentage of total radioactivity. The entries for the “parent tracer, plasma” value in data set [1] (5 min after injection), in data set [1] (15 min after injection) and in data set [1] (60 min after injection) were 20 ± 3 Percentage of total radioactivity, 8 ± 3 Percentage of total radioactivity and 4 ± 1 Percentage of total radioactivity, respectively. In addition, the “bone uptake (defluorination)” value in data set [2] is “low bone uptake”. Further, the “brain-to-blood AUC ratios” value in the data set with BCRP worked out at 0.20 ± 0.02; in the data set on P-gp [3] (Mdr1a/b(-/-) mice), 0.75 ± 0.14; in “PET imaging in wild-type” it was 0.18 ± 0.04. For the same molecule, the “SUV plateau of brain uptake” value with P-gp [3] (Mdr1a/b(-/-) mice, at the end of the scan (60 min)) was “about 0.9 SUV”. Besides, in the data set on P-gp [3] (maximum level over 60 min scan, PET whole brain), the “higher brain uptake in Mdr1a/b(-/-) mice than in wild-type mice” value is not above 6.4 fold. The “increase in brain uptake after tariquidar vs baseline scans” value in the data set with P-gp [4] was 2.4 fold.
